Published values gathered from unrelated publications.
Lines come from different studies, so protocols differ.
INSR: Insulin receptor (INSR, Homo sapiens, UniProt P06213)
INSR phosphorylated: Insulin receptor, phosphorylated (INSR, Homo sapiens, UniProt P06213)

SMILES | target | test | setting | endpoint | value
O=C1NC(=O)c2cc(Nc3ccc(F)cc3)c(Nc3ccc(F)cc3)cc21 | INSR | cell-free assay | 0.5 µM | remaining signal | 98.3%
N#CC1(c2ccccn2)CCN(Cc2cc(C(=O)N3CCCC3)c(=O)n3ccccc23)CC1 | INSR | cell-free assay, competition with immobilised ligand | 1 µM | remaining binding | 88%
Cc1ccc(C(=O)Nc2ccc(CN3CCN(C)CC3)c(C(F)(F)F)c2)cc1C#Cc1cnc2cccnn12 | INSR | cell-free assay | 23.5 nM | remaining signal | 85%
CCC(=N\O)/C(C)=C/c1ccc(F)cc1 | INSR | cell-free assay, competition with immobilised ligand | 1 µM | remaining binding | 100%
N#CCCc1ccc2c(c1)-c1[nH]c3ccc([N+](=O)[O-])cc3c1CC(=O)N2 | INSR | cell-free assay | 0.5 µM | remaining signal | 94.1%
CN(C)C1CCN(CC#Cc2nn(C3CCCC3)c3nc(NCc4ccccc4)ncc23)C1 (centres unmarked) | INSR | enzyme activity, inhibitor, FRET | 0.1 µM | inhibition | 7%
COc1cc2ncnc(Nc3ccc(Oc4ccccc4)c(C)c3C)c2cc1OC | INSR | enzyme activity, inhibitor | 1 µM | inhibition | 5%
C[C@@H]1CN(c2cc(-c3nn(C)c4ccc(OC5(C)CC5)cc34)ncn2)C[C@H](C)O1 | INSR | cell-free assay, competition with immobilised ligand | 1 µM | remaining binding | 100%
CNC(=O)c1cc(Oc2ccc(NC(=O)Nc3ccc(Cl)c(C(F)(F)F)c3)cc2)ccn1 | INSR | enzyme activity, inhibitor | 0.3 µM | inhibition | 3%
Cc1ccc(NC(=O)c2ccc(C)c(C(F)(F)F)c2)cc1C#Cc1nn(C2CCC(O)CC2)c2ncnc(N)c12 (centres unmarked) | INSR | cell-free assay | 10 µM | remaining signal | 97%
CS(=O)(=O)Nc1cccc(-c2csc(NC(=O)CSc3nc4nccnc4c(=O)n3CCc3ccccc3)n2)c1 | INSR | enzyme activity, inhibitor | 10 µM | inhibition | 1%
O=C(NCc1ncc(C(F)(F)F)cc1Cl)c1ccc2c(c1)C1(CCS(=O)(=O)CC1)[C@@H](C1CC1)N2S(=O)(=O)c1ccc(F)cc1 | INSR | cell-free assay, competition with immobilised ligand | 1 µM | remaining binding | 100%
COc1cc(/C=C/C(=O)CC(=O)/C=C/c2ccc(O)c(OC)c2)ccc1O | INSR | enzyme activity, inhibitor | 1 µM | activity vs control | 46%
Cc1ccc(Nc2nccc(N(C)c3ccc4c(C)n(C)nc4c3)n2)cc1S(N)(=O)=O | INSR | enzyme activity, inhibitor | 0.3 µM | inhibition | 6%
Cc1cc(NC(=O)c2cccc3cc(-c4cccc5[nH]nc(N)c45)ccc23)ccc1F | INSR | enzyme activity, inhibitor | 0.1 µM | activity vs control | 107%
CC(C)(O)c1cncc(-c2nc3ccc(F)cc3n2C2CC2)c1 | INSR | cell-free assay, competition with immobilised ligand | 1 µM | remaining binding | 100%
O=C1Nc2ccc(Cl)cc2C1=Cc1cc(Cl)c(O)c(Cl)c1 | INSR | cell-free assay | 0.5 µM | remaining signal | 99.2%
FC(F)(F)c1ccc2c(c1)nc(-c1cccnc1)n2C1CC1 | INSR | cell-free assay, competition with immobilised ligand | 1 µM | remaining binding | 100%
CN(c1ncccc1CNc1nc(Nc2ccc3c(c2)CC(=O)N3)ncc1C(F)(F)F)S(C)(=O)=O | INSR | enzyme activity, inhibitor | 1 µM | inhibition | 57.2%
CNCc1ccc(-c2cc(-c3nc(-c4ccc(S(=O)(=O)C(C)C)cc4)cnc3N)on2)cc1 | INSR | enzyme activity, inhibitor | 2 µM | inhibition | 0%
O=C1CCc2cc(Nc3cc(OC4CCOCC4)c([N+](=O)[O-])cc3Cl)ccc2N1 | INSR | cell-free assay, competition with immobilised ligand | 1 µM | remaining binding | 93%
CN1CC(Oc2cnc(C#N)cc2-c2ccn3nc(NC(=O)C4CC4)cc3c2)C1 | INSR phosphorylated | enzyme activity, inhibitor | 1 µM | inhibition | 1%
Cc1ccc(C(=O)NCc2ccsc2)cc1C#Cc1cn(C(C)C)c2ncnc(N)c12 | INSR phosphorylated | enzyme activity, inhibitor | 1 µM | activity vs control | 95%
